Our source for the inhibition and Activity values is ChEMBL document CHEMBL4138056, “T- and B-cell immunosuppressive activity of novel α-santonin analogs with humoral and cellular immune response in Balb/c mice” (Medchemcomm, 2017).

Structures are written as SMILES.

Series [1] concerns B-cell line. Put plainly: Immunosuppressive activity in Balb/c mouse B cells assessed as inhibition of LPS-induced cell proliferation at 100 uM after 48 hrs by MTT assay relative to control. The series is classed as functional. The method, boiled down:
(§1)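 Balb/c spleen single-cell suspension, RBCs lysed with tris-ammonium chloride, viability by trypan blue; 1×10^6 cells/mL stimulated with LPS (10 μg/mL) for B cells, test agent 1, 10 or 100 μM, 48 h at 37 °C, 5% CO2. MTT 4 h, DMSO solubilization, OD 540 nm; % change vs mitogen control; triplicate, three separate experiments.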

The subject of series [2] is B-cell line. The experiment in a line: Cytotoxicity against Balb/c mouse B cells assessed as decrease cell survival at 1 uM by MTT assay. The series is classed as cell-based. The method, boiled down: (§2)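 Balb/c splenocytes (RBC lysed with tris-ammonium chloride, trypan blue viability) seeded at 1×10^6 cells/mL with Con A or LPS (10 μg/mL each) and test agent at 1, 10 or 100 μM for 48 h at 37 °C, 5% CO2; MTT added for 4 h, formazan dissolved in DMSO, OD 540 nm. Cytotoxicity scored +/−; triplicate, three separate experiments.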

The subject of series [3] is Murine T-cell line. The experiment in a line: Cytotoxicity against Balb/c mouse T cells assessed as decrease in cell survival at 1 uM by MTT assay. It counts as cell-based. The method, boiled down:
as §2

The subject of series [4] is Murine T-cell line. The experiment in a line: Immunostimulant activity in Balb/c mouse T cells assessed as induction of ConA-induced cell proliferation at 100 uM after 48 hrs by MTT assay relative to control.
The subject of series [5] is Murine T-cell line. The experiment in a line: Immunosuppressive activity in Balb/c mouse T cells assessed as inhibition of ConA-induced cell proliferation at 10 uM after 48 hrs by MTT assay relative to control.
Series [6] concerns B-cell line. Put plainly: Immunosuppressive activity in Balb/c mouse B cells assessed as inhibition of LPS-induced cell proliferation at 10 uM after 48 hrs by MTT assay relative to control. The series is classed as functional. The method, boiled down:
as §1

The test system of series [7] is B-cell line. The experiment in a line: Cytotoxicity against Balb/c mouse B cells assessed as decrease cell survival at 100 uM by MTT assay. The series is classed as cell-based. The method, boiled down:
as §2

The subject of series [8] is B-cell line. The experiment in a line: Immunosuppressive activity in Balb/c mouse B cells assessed as inhibition of LPS-induced cell proliferation at 1 uM after 48 hrs by MTT assay relative to control. It counts as functional. The method, boiled down:
as §1

The subject of series [9] is B-cell line. The experiment in a line: Cytotoxicity against Balb/c mouse B cells assessed as decrease cell survival at 10 uM by MTT assay. The series is classed as cell-based. Summed up:
as §2

The test system of series [10] is Murine T-cell line. Put plainly: Cytotoxicity against Balb/c mouse T cells assessed as decrease in cell survival at 100 uM by MTT assay. It counts as cell-based. The method, boiled down: as §2
Series [11] has as its system Murine T-cell line. Put plainly: Immunosuppressive activity in Balb/c mouse T cells assessed as inhibition of ConA-induced cell proliferation at 1 uM after 48 hrs by MTT assay relative to control.
The subject of series [12] is Murine T-cell line. Put plainly: Cytotoxicity against Balb/c mouse T cells assessed as decrease in cell survival at 10 uM by MTT assay. The series is classed as cell-based. The method, boiled down: as §2
In series [13] the test system is B-cell line. Put plainly: Immunostimulant activity in Balb/c mouse B cells assessed as induction of LPS-induced cell proliferation at 100 uM after 48 hrs by MTT assay relative to control. It counts as cell-based. Summed up:
as §1

Series [14] relates to Murine T-cell line. Put plainly: Immunosuppressive activity in Balb/c mouse T cells assessed as inhibition of ConA-induced cell proliferation at 100 uM after 48 hrs by MTT assay relative to control.
In series [15] the test system is B-cell line. Put plainly: Immunostimulant activity in Balb/c mouse B cells assessed as induction of LPS-induced cell proliferation at 10 uM after 48 hrs by MTT assay relative to control. It counts as cell-based. The method, boiled down:
as §1

Series [16] relates to B-cell line. The experiment in a line: Immunostimulant activity in Balb/c mouse B cells assessed as induction of LPS-induced cell proliferation at 1 uM after 48 hrs by MTT assay relative to control. The series is classed as cell-based. The method, boiled down: as §1
Series [17] deals with Murine T-cell line. The experiment in a line: Immunostimulant activity in Balb/c mouse T cells assessed as induction of ConA-induced cell proliferation at 10 uM after 48 hrs by MTT assay relative to control.

In the case of `CCOc1cc(C)c2c(c1C)[C@@H]1OC(=O)[C@@H](C)[C@@H]1CC2`, the inhibition at 100 µM in the series on B-cell line [1] is 46%. Further, the Activity result in the series with B-cell line [2] was “Non-Toxic”; in the series on Murine T-cell line [3], “Non-Toxic”; in the series with Murine T-cell line [4], 16%; in the series with B-cell line [7], “Toxic”; in the series on B-cell line [9], “Toxic”; in the series with Murine T-cell line [10], “Toxic”. In addition, in the series with Murine T-cell line [12], the Activity result is “Toxic”. The inhibition at 10 µM with Murine T-cell line [5] was 5%; in the series on B-cell line [6], 1%. Also, the figures for the inhibition at 1 µM in the series on B-cell line [8] and in the series with Murine T-cell line [11] were 35% and 28%, respectively.

Take `CCCCC(=O)Oc1cc(C)c2c(c1C)[C@@H]1OC(=O)[C@@H](C)[C@@H]1CC2`: the Activity entry is on record as “Non-Toxic” in the series with B-cell line [2]; “Non-Toxic” in the series on Murine T-cell line [3]; 28.16% in the series with Murine T-cell line [4]; “Toxic” with B-cell line [7]; “Non-Toxic” in the series on B-cell line [9]; “Toxic” with Murine T-cell line [10]. Also, the Activity result in the series with Murine T-cell line [12] is “Non-Toxic”; in the series on B-cell line [13] it was 6.25%. In addition, the inhibition at 10 µM in the series with Murine T-cell line [5] was 29.6%; with B-cell line [6], 49%. Also, the inhibition at 1 µM with B-cell line [8] was 2.08%; in the series with Murine T-cell line [11], 43.2%.

With `CCCOc1cc(C)c2c(c1C)[C@@H]1OC(=O)[C@@H](C)[C@@H]1CC2`, the inhibition at 100 µM with B-cell line [1] turned out to be 43%. In addition, the Activity result in the series on B-cell line [2] is recorded as “Non-Toxic”; in the series with Murine T-cell line [3] it was “Non-Toxic”; in the series with Murine T-cell line [4], 36%; in the series with B-cell line [7], “Toxic”; with B-cell line [9], “Toxic”; in the series on Murine T-cell line [10] it was “Toxic”. Moreover, the Activity entry in the series on Murine T-cell line [12] is on record as “Toxic”. Besides, the results for the inhibition at 10 µM in the series on Murine T-cell line [5] and with B-cell line [6] were 41% and 49%, respectively. For the same molecule, the inhibition at 1 µM in the series on B-cell line [8] stood at 47%; with Murine T-cell line [11], 33%.

Take `Cc1cc(OC(=O)c2ccccc2)c(C)c2c1CC[C@H]1[C@H](C)C(=O)O[C@@H]21`: the inhibition at 100 µM in the series on B-cell line [1] is 17.7%. Besides, the Activity entry in the series with B-cell line [2] is “Non-Toxic”; in the series with Murine T-cell line [3] it was “Non-Toxic”; with Murine T-cell line [4], 23.94%; in the series on B-cell line [7] it was “Non-Toxic”; in the series on B-cell line [9] it was “Non-Toxic”; in the series with Murine T-cell line [10] it was “Non-Toxic”. For the same molecule, the Activity result with Murine T-cell line [12] is given as “Non-Toxic”. For the same molecule, the inhibition at 10 µM in the series on Murine T-cell line [5] was found to be 39.4%; with B-cell line [6], 43.8%. The inhibition at 1 µM in the series on B-cell line [8] amounted to 18.8%; in the series on Murine T-cell line [11], 71.8%.

As to `CCCCCC(=O)Oc1cc(C)c2c(c1C)[C@@H]1OC(=O)[C@@H](C)[C@@H]1CC2`, the inhibition at 100 µM with Murine T-cell line [14] was 78.9%. Also, the Activity result in the series on B-cell line [2] is reported as “Non-Toxic”; with Murine T-cell line [3], “Non-Toxic”; in the series on B-cell line [7], “Toxic”; in the series with B-cell line [9] it was “Toxic”; in the series with Murine T-cell line [10], “Toxic”; with Murine T-cell line [12], “Toxic”. For the same molecule, the Activity in the series on B-cell line [13] was 7.29%. Moreover, the inhibition at 10 µM with Murine T-cell line [5] turned out to be 46%; in the series with B-cell line [6], 26%. Further, the figures for the inhibition at 1 µM in the series on B-cell line [8] and in the series on Murine T-cell line [11] were 22.9% and 39.4%, respectively.

As to `CCCCCCCC(=O)Oc1cc(C)c2c(c1C)[C@@H]1OC(=O)[C@@H](C)[C@@H]1CC2`, the results for the inhibition at 100 µM in the series on Murine T-cell line [14] and with B-cell line [1] were 4.22% and 57.3%, respectively. In addition, the Activity in the series on B-cell line [15] was 53.12%; with B-cell line [2] it was “Non-Toxic”; in the series with Murine T-cell line [3], “Non-Toxic”; with B-cell line [7] it was “Toxic”; with B-cell line [9], “Non-Toxic”; with Murine T-cell line [10], “Toxic”. Also, the Activity result in the series on Murine T-cell line [12] is “Non-Toxic”. In addition, the inhibition at 10 µM with Murine T-cell line [5] turned out to be 43.1%. Besides, the inhibition at 1 µM amounted to 37.5% in the series with B-cell line [8] and 50.4% in the series on Murine T-cell line [11].

For `Cc1cc(OC(=O)C(C)C)c(C)c2c1CC[C@H]1[C@H](C)C(=O)O[C@@H]21`, the inhibition at 100 µM in the series on Murine T-cell line [14] is 73.2%; with B-cell line [1], 52.1%. The Activity result with B-cell line [2] is given as “Non-Toxic”; with Murine T-cell line [3], “Non-Toxic”; with B-cell line [7], “Non-Toxic”; in the series on B-cell line [9], “Non-Toxic”; with Murine T-cell line [10], “Non-Toxic”; in the series on B-cell line [16], 20.83%. The Activity entry in the series on Murine T-cell line [12] was “Non-Toxic”. Moreover, the values for the inhibition at 10 µM with Murine T-cell line [5] and with B-cell line [6] were 61.5% and 33.3%, respectively. For the same molecule, the inhibition at 1 µM in the series with Murine T-cell line [11] is 53.3%.

Turning to `Cc1cc(O)c(C)c2c1CC[C@H]1[C@H](C)C(=O)O[C@@H]21`, the Activity result is reported as “Toxic” with B-cell line [2]; “Toxic” with Murine T-cell line [3]; 58.13% in the series on Murine T-cell line [4]; “Toxic” with B-cell line [7]; “Toxic” with B-cell line [9]; “Toxic” in the series on Murine T-cell line [10]. The values for the Activity result in the series with Murine T-cell line [12] and in the series with B-cell line [13] were “Toxic” and 38.25%, respectively. Further, the values for the inhibition at 10 µM in the series on Murine T-cell line [5] and with B-cell line [6] were 27.4% and 24.9%, respectively. Moreover, the inhibition at 1 µM in the series with B-cell line [8] is 23.3%; with Murine T-cell line [11], 22.1%.

As for `Cc1cc(OCc2ccccc2)c(C)c2c1CC[C@H]1[C@H](C)C(=O)O[C@@H]21`, the Activity result in the series with B-cell line [2] was “Non-Toxic”; in the series on Murine T-cell line [3] it was “Non-Toxic”; with Murine T-cell line [4], 16%; in the series with B-cell line [7], “Toxic”; with B-cell line [9], “Non-Toxic”; in the series with Murine T-cell line [10], “Toxic”. Further, the Activity entry is given as “Non-Toxic” in the series with Murine T-cell line [12] and 29% in the series with B-cell line [13]. For the same molecule, the inhibition at 10 µM is 60% in the series on Murine T-cell line [5] and 74% in the series with B-cell line [6]. The inhibition at 1 µM with B-cell line [8] was determined as 53%; in the series with Murine T-cell line [11], 58%.

For `CC1=C2[C@H]3OC(=O)[C@@H](C)[C@@H]3CC[C@@]2(C)C=CC1=O` [SANTONIN], the inhibition at 100 µM was 8.16% in the series with Murine T-cell line [14] and 33.2% in the series on B-cell line [1]. Moreover, the Activity entry with B-cell line [2], with Murine T-cell line [3], in the series on B-cell line [7], with B-cell line [9], in the series on Murine T-cell line [10] and in the series with Murine T-cell line [12] was “Non-Toxic” throughout. In addition, the Activity in the series with Murine T-cell line [17] stood at 3.55%. In the series on B-cell line [6], the inhibition at 10 µM worked out at 27.1%. Further, the inhibition at 1 µM in the series on B-cell line [8] came out at 19%; in the series on Murine T-cell line [11], 35.4%.
